# According to ChEMBL document CHEMBL4513216, “Probing the Open Global Health Chemical Diversity Library for Multistage-Active Starting Points for Next-Generation Antimalarials” (ACS Infect Dis, 2020):
# Assay: Toxicity liver stage against HepG2, at 10uM
# Type: cell-based
# Parameters: test concentration 10 uM, cell line HepG2-A16-CD81EGFP
# Details: human, HepG2-A16-CD81EGFP cells; read-out: INHIBITION
# How it was run: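 Uninfected HepG2-A16-CD81EGFP cells, 3 × 10^3 per well, 1536-well, plated on prespotted compound at 10 μM final, parasite-free screening media added to match infected plates; puromycin 10 μM positive, DMSO 0.5% negative; run in parallel with 48 h PbLuc assay at 37 °C, 5% CO2; viability by CellTiter-Glo luminescence, normalized to controls.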
row,Structure (SMILES),cytotoxicity at 10 µM [%]
1,CCC1(CC)C(=O)NC(=O)N/C1=N/c1cccc(OC)c1,-51.8
2,CC(=O)Nc1nc(-c2ccccc2)c[nH]1,-1
3,CC(C)CNC(=O)c1nc(COc2ccc3c(c2)OCO3)no1,2.93
4,CC(C)n1ccc2ccc(C(=O)NC3CN4CCC3CC4)cc21 (configuration not stated),-57.4
5,CCOC(=O)c1cc2n(n1)CCCO2,3.86
6,O=C(CSC1=NS(=O)(=O)c2cc(F)ccc2N1)Nc1ccc(Cl)c(Cl)c1,11.5
7,Cc1noc(CNC(=O)CN(C)c2nc3c(C)ccc(C)c3s2)n1,55.7
8,Cc1nsc(C(=O)NCCCc2ccccc2)n1,-0.449
9,COC(=O)CCC(=O)N1CCc2nc(C(=O)N3CCCCC3)sc2CC1,15.4
10,CCOCC1CN(C(=O)[C@H]2CCCO2)Cc2nnn(CC3CC3)c21 (some centres not stated),-1.99
11,O=S(=O)(C1CC1)N1CCC2(COCc3cnc(NCC4CC4)nc32)C1 (configuration not stated),6.38
12,CCOc1cc(CNCCCn2ccnc2)cc(Cl)c1OCC,1.82
13,Cc1nc(C#N)c(N2CCC(c3nc(-c4ccccc4)no3)CC2)o1,-7.41
14,Cc1nc(NCc2ccccn2)c2c(n1)c(C)nn2C,-1.02
15,COc1cc2cc(C(=O)NCC(=O)O)n(C)c2c(OC)c1OC,-77.3
16,CCc1cc(=O)n(CC(=O)N2CCC(C)CC2)c(-c2ccccc2)n1,10.8
17,Cc1c(CNS(=O)(=O)c2cccc(COC(C)C)c2)cnn1C,6.14
18,CN(C)c1ccc(C(=O)N2CCC(c3cc4ncccc4[nH]3)CC2)cc1,-2.32
19,CCN1CCCC1CNCc1cc2cc3c(cc2[nH]c1=O)OCCO3 (configuration not stated),5.07
20,Cc1cc(N2CCC(c3n[nH]c4nccnc34)CC2)ncn1,-25.6
21,C[C@H](NC(=O)C1CCCC1)c1nc2cc(-c3ccc(F)cc3)ncn2n1,-10.9
22,COCC(=O)N1CCC(C(=O)c2cc(C)cnc2N)CC1,0.353
23,CCCn1ncc(CN2C[C@@H]3CCCN3C[C@H]2Cc2ccccc2)c1C,-16.3

row,Structure (SMILES),cytotoxicity at 10 µM [%]
1,Cc1ccc(C(=O)N2CCc3nc4c(C)csc4c(=O)n3CC2)cn1,-7.33
2,COCc1cc(O)nc(C2CCCN(Cc3cccc(OC)c3)C2)n1 (configuration not stated),4.97
3,CCOC(=O)CCN(Cc1cccnc1)C(=O)c1cc(Cl)c[nH]1,-1.24
4,COCCN(Cc1ccccn1)C(=O)CC1OCCc2ccsc21 (configuration not stated),-39
5,CCN(CC)S(=O)(=O)CC(=O)N1CCc2ccc(C)cc21,-5.77
6,CN(C)C(=O)CCC[S+]([O-])Cc1cc(Cl)ccc1Cl (configuration not stated),12.5
7,CN(C)C(=O)CCC[S+]([O-])Cc1ccc(Cl)c(Cl)c1 (configuration not stated),12.4
8,CC(=O)NCC1CCN(Cc2nc(C3CC3)no2)CC1,-4.12
9,Cc1nsc(N2CCN(Cc3cccc(F)c3)CC2)n1,2.74
10,CN(Cc1ccccc1CNC(=O)C1CNC(=O)N1)C1CCCCC1 (configuration not stated),5.09
11,Cn1cccc(NC(=O)NCCc2cccc(O)c2)c1=O,-43.6
12,CCc1ncnc(N2CCOCC2C2CC2)c1F (configuration not stated),-6.62
13,Cc1cccc(CSc2nnc(C)n2CC(N)=O)c1,-4.46
14,C=C(C)CN1CCC(NC(=O)NCCc2cccc(C(N)=O)c2)CC1,11.4
15,CCOCC(=O)NC1(c2cccc(Cl)c2)CC1,3
16,Cc1cccc(C2(NC(=O)CCCn3cncn3)CCCC2)c1,15
17,Cc1cc(=O)n2ncnc2n1CC(O)c1ccc(F)cc1F (configuration not stated),-1.2
18,Cc1noc(C)c1CC(=O)NCC(C(C)C)N1CCOCC1 (configuration not stated),-42.7
19,OCc1cc2ccccc2nc1NCC1(O)CCC1,-46.9
20,CCNC(=O)N1CCC(NC(=O)NCCc2cc(F)cc(F)c2)C1 (configuration not stated),-43.4
21,CC(C)(C)c1nc(CN2CCCC2c2nnc3ccccn23)no1 (configuration not stated),-1.99
22,CC(C)C(=O)NCCNC(=O)C12CCC(=O)N1c1cc(Cl)ccc1S2 (configuration not stated),15.3
23,CC(C)n1c2ccccc2c2c1cc(C(=O)O)n2C(=O)N(C)C,-94.3

row,Structure (SMILES),cytotoxicity at 10 µM [%]
1,Cc1csc(CN2C[C@@H]3CN(C)CCO[C@@H]3C2)n1,-105
2,O=C(CC1CC2(CCNCC2)c2ccccc21)NCC1CC1 (configuration not stated),-118
3,CS(=O)(=O)NC[C@]12COC[C@H]1CN(C(=O)C1CC(F)(F)C1)C2,-95.5
4,COC(=O)CCC(=O)N1CCC2(CN(Cc3cccc(Cl)c3)C2)C1,-62.4
5,O=C(Cc1ccc(F)cc1)N1CCn2c(Cn3cncn3)cnc2C1,-67.3
6,O=C(NC1CCC1)C1=NOC2(CCN(Cc3ccccc3)C2)C1 (configuration not stated),-97.6
7,CN1CCC2(CC1)CN(C(=O)c1ccncc1)Cc1ccccc12,-86.3
8,CCc1cnc(N)nc1NCCc1ccc(OC)cc1OC,3.29
9,Cc1cc(N2CCC3(CCCN(CCO)C3=O)C2)nc2ccccc12 (configuration not stated),3.69
10,COCCC(=O)N1CCCC(CCC(=O)Nc2ccc(Cl)cc2)C1 (configuration not stated),6.48
11,COc1cccc2c(=O)n(C3CCNCC3)cnc12,-53.4
12,Cc1cc2n(n1)CCN(c1nc(N(C)C)nc3c1CCNC3)C2,0.94
13,Cc1cc(C(=O)N(C)Cc2ccccc2OCC(C)C)cc(=O)[nH]1,8.45
14,CCn1ccnc1CN(C)c1cc(N(C)C)ncn1,-42.1
15,CCCn1ncc(CN(CCN(C)C)Cc2ccsc2)c1C,12.2
16,O=C(Cc1c[nH]c(=O)[nH]c1=O)N1CCC2(CCC(=O)N(C3CC3)C2)CC1,-44.5
17,CCCN1CCC(CC(=O)N2CC(C)(C)[C@@](C)(O)C2)CC1,2.65
18,Cc1ncsc1CCN(C)Cc1ccc(CO)o1,-15.3
19,CN1CCCC(CNS(=O)(=O)N2CCc3ccccc3C2)C1 (configuration not stated),-4.32
20,O=C(O)[C@@H]1CN(C2CCCC2)C[C@H]1C1CC1,-147
21,CCc1cc(N(C)Cc2noc(CC(C)C)n2)ncn1,7.18
22,CCNC(=O)C1CCN(Cc2ccc(C(=O)Nc3nnc(C)s3)cc2)C1 (configuration not stated),-0.834
23,Cc1cc(CN2CCCC(CNC(=O)Cn3cccn3)C2)oc1C (configuration not stated),6.2

row,Structure (SMILES),cytotoxicity at 10 µM [%]
1,O[C@H]1[C@H](NCCc2cnccn2)c2ccccc2C12CCNCC2,-7.32
2,COc1ccc(CN(C)C2CSCCSC2)c2cccnc12,31.7
3,COCCC1(C(=O)O)CCCN(Cc2cc3c(cc2C)OCO3)C1 (configuration not stated),-2.37
4,CN1CCN(c2cnn(CCn3cccn3)c(=O)c2)CC1,-47.4
5,COc1ccc2c(c1)OCC(Cc1ccc(C)nc1N)C2 (configuration not stated),-2.57
6,c1cncc(NCCNC2CSCCSC2)c1,15.8
7,Cc1cc2c(c(-c3cncc(C(=O)N4CCCC4)n3)c1)OC(CN)C2 (configuration not stated),-45.7
8,CC(O)Cc1cn(CC2CCN(C3CCSCC3)CC2)nn1 (configuration not stated),8.88
9,COCCN(C)C[C@@H]1CN(C(=O)c2ccc(=O)n(C)c2)C[C@@H]1CO,-11.1
10,CC(c1ccon1)N(C)C(=O)C1CCN(C(=O)C2CCC2)CC1 (configuration not stated),7.13
11,c1ccc2c(c1)CCN(c1nc(-c3ccncc3)nc3c1CCNC3)C2,37.3
12,COc1cccc(Cl)c1C(C(=O)O)N(C)Cc1c(C)n[nH]c1C (configuration not stated),-1.89
13,Cc1c[nH]c(CN(C)C(C(=O)O)c2c(F)cccc2OC(C)C)n1 (configuration not stated),-50.6
14,COc1ccc(OC)c(-c2nc(CN(C)Cc3nncn3C)c(C)o2)c1,-9.57
15,COc1cccc(-c2nccnc2C2CCN(C(C)=O)CC2)c1,1.47
16,CCN1CCN(c2ncc(-c3cc(C)no3)c(-c3ccc(C)s3)n2)CC1,2.44
17,O=C(O)CCc1cccc(C2CCCN2Cc2ccc(F)c(F)c2)n1 (configuration not stated),-5.25
18,CCc1nc(C)c(C(=O)NCCNC(=O)c2cccs2)s1,-1.45
19,CN(Cc1cccnc1)C1CCCN(Cc2noc(C3CC3)n2)C1 (configuration not stated),-4.95
20,CN1CCOC(CNCc2coc(-c3cccc(F)c3)n2)C1 (configuration not stated),-29.3
21,Cc1c(C(=O)NCC2CCS(=O)(=O)C2)cnn1-c1ccccc1 (configuration not stated),-10.2
22,CCn1cnnc1CNC(=O)NC(C)c1ccccn1 (configuration not stated),-17.6
23,COc1ncccc1NC(=O)N(Cc1ccc(C)o1)C1CC1,-1.83

row,Structure (SMILES),cytotoxicity at 10 µM [%]
1,c1ccc(-n2ncc(CNCC3CCCN3c3cccnn3)n2)cc1 (configuration not stated),-6.71
2,NC(=O)C1CN(C(=O)Nc2ccccc2-c2cccs2)CCO1 (configuration not stated),-4.84
3,CC(C)C(C(=O)N1CCC(Nc2cccnn2)CC1)n1cncn1 (configuration not stated),-4.35
4,Cc1ccc(Oc2ccc(NC(=O)NCC3CCOC3)cn2)cc1C (configuration not stated),-5.28
5,COCCNC(=O)Nc1ccc(-n2cncn2)c(F)c1,-0.0868
6,CC(NC(=O)NCCCc1n[nH]c(N)c1C#N)c1cccs1 (configuration not stated),-6.8
7,Cc1cnn(CC2CCCCN2Cc2nc(N)c3ccccc3n2)c1 (configuration not stated),-7.21
8,Cc1cnn(CC2CN(Cc3nc4ccccc4nc3C)CCO2)c1 (configuration not stated),-4.02
9,c1csc(-c2noc(C3CNC3)n2)c1,-5.39
10,Cc1noc([C@@H]2C[C@H]3OCC[C@H]3N(Cc3cc(C)c(C)o3)C2)n1,-72.2
11,O=C1N(c2ccsc2)CCC12CCCN(CC1CC1)C2 (configuration not stated),-79.4
12,CCC(C)S(=O)(=O)N1CCc2nc(C3CCNCC3)ncc2C1 (configuration not stated),-10.7
13,COC1COC2(CCN(Cc3ccc4ccccc4n3)CC2)C1 (configuration not stated),5.05
14,O=C(CC1CC1)N1CCc2ncc(Cn3cncn3)n2CC1,-71.6
15,CS(=O)(=O)N1CCOCC2(CN(Cc3ccc(F)cc3)CCO2)C1 (configuration not stated),1.42
16,O=C(c1cccc(F)c1)N1CCC2(CC1)CN(c1ccccn1)CCO2,-74.1
17,Fc1cnc(N2CCCC3(CCN(Cc4cccs4)C3)C2)nc1 (configuration not stated),-71.1
18,O=C(CCC1CCCC1)N1CCCC(c2ncc3c(n2)CCNC3)C1 (configuration not stated),-23
19,O=C1CCCN1CC1CN(CC2CCOCC2)Cc2nccn2C1 (configuration not stated),1.65
20,Fc1cnc(N2CCn3c(CN4CCCC4)nnc3C2)nc1,-145
